Screening results deposited in PubChem BioAssay by The Scripps Research Institute Molecular Screening Center.
In the library only some 2.5% were active in any assay of this set; here they are far more common.
GSTO1 inh – GSTO1 inhibition, counter-screen for RBBP9 inhibitors; P78417; recombinant GSTO1, activity-based probe fluorescence polarization; inhibition, % at 5.96 µM; hit rate 1.1% among 300,000;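 active = inhibition above the campaign mean inhibition plus 3 SD, cut at about 35% in these data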;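 note: 0% = GSTO1-1 with DMSO and 100% = wells lacking GSTO1-1 enzyme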
Target sequence (P78417 whole entry, looked up): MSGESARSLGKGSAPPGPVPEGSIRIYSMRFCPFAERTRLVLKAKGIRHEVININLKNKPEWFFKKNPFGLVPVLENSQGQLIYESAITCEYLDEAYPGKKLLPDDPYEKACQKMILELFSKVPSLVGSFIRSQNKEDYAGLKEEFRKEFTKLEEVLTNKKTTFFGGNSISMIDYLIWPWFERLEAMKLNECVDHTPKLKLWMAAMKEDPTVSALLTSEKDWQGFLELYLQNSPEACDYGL
TDP2 inh – TDP2 (human) inhibition, absorbance primary screen | O95551 | recombinant TDP2, T5PNP hydrolysis, p-nitrophenol absorbance 415 nm | inhibition, % at 12.8 µM | hit rate 0.34% among 370,000;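 active = inhibition above the mean of all tested compounds plus 3 SD, set per campaign, cut at about 25% in these data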;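 note: 0% = DMSO with enzyme and 100% = buffer with substrate but no TDP2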
Target sequence (O95551 whole entry, looked up): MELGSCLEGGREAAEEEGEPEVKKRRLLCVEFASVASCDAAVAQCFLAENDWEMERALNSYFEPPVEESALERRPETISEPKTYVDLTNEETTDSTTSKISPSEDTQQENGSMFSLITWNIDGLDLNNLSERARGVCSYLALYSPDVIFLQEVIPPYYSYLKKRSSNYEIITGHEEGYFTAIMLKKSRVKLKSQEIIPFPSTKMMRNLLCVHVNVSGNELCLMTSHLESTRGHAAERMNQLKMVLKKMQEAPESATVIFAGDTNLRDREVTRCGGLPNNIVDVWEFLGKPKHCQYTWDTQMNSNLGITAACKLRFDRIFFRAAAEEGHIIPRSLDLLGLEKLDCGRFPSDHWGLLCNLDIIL
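Incubation: 2 h at 37 °C; Test system: recombinant human TDP2; Quantity: enzyme 120 nM; Read-out basis: percent inhibition; Medium: 50 mM Tris-HCl pH 7.5 with Mg2+, KCl, DTT, BSA; Repeats: single replicate; Compound: 12.8 µM single point, 1% DMSO; Signal: epi absorbance; Reagent: 5 mM T5PNP chromogenic substrate; Benchmarks: no-enzyme high, DMSO-plus-enzyme low.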
CTSL1 counter – cathepsin L1 inhibition, PFM18AAP counter-screen; recombinant F. hepatica cathepsin L1, Z-Leu-Arg-MCA fluorescence; inhibition, % at 5.96 µM; hit rate 0.49% among 300,000; AID 1906;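 active = inhibition above the mean of all tested compounds plus 3 SD, set per screening campaign, cut at about 17% in these data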;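 note: 0% = plate median of test compound wells and 100% = 1 µM Z-Phe-Ala-diazomethylketone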
PAD4 FP inh – PAD4 (human) enzyme inhibition; inhibition, % at 6.36 µM; Q9UM07; hit rate 0.41% among 330,000; recombinant PAD4, RCA probe fluorescence polarization;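 active = percent inhibition above a cutoff equal to the mean of all tested compounds plus 3 SD, cut at about 15% in these data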;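 note: 0% = PAD4 with RCA probe and DMSO and 100% = probe without PAD4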
PRMT1 inh – blocks human protein arginine methyltransferase 1; Q99873; recombinant PRMT1, activity-based probe fluorescence polarization; inhibition, % at 2.79 µM; hit rate 1.3% among 370,000;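 active = inhibition above about 21% made by adding two undisclosed values, limit read from the data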
PRMT1 inh conf – PRMT1 (human) inhibition, FP confirmation; inhibition, % at 2.79 µM; recombinant His-PRMT1, activity-based probe fluorescence polarization; hit rate 42% among 3,300; AID 687036; shares compounds with PRMT1 inh;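 active = mean inhibition across replicates above the hit cutoff derived for the earlier primary screen, cut at about 22% in these data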
Numbers without * were called inactive; . = no result shown; ! = a repeat was not active.

SMILES | GSTO1 inh | TDP2 inh | CTSL1 counter | PAD4 FP inh | PRMT1 inh | PRMT1 inh conf
N=C1SCC(=O)N1c1ccccc1Cl | 3 | -2 | -3 | -2 | 4 | .
O=C(CC1CCCC1)Nc1cc(S(=O)(=O)N2CCOCC2)ccc1O | . | -9 | . | 4 | 4 | .
COc1ccc(-n2c(SCC(=O)Nc3ccc(Oc4ccccc4)cc3)nnc2-c2ccc(C)cc2)cc1 | . | 1 | . | . | 2 | .
CCN1CCN(C(=S)c2ccc(SC)cc2)CC1 | 1 | 3 | -5 | 0 | 32* | 19
Cc1ccc(NC(=O)CC2SC3=NCCCN3C2=O)c(C)c1 (centres undefined) | 5 | -4 | -2 | -6 | 44* | 40*
CCOC(=O)c1ccc(NC(=O)NCc2ccc(OC)cc2)cc1 | 3 | 2 | 3 | 1 | -1 | .
CCOC(=O)Cc1csc(SCn2nnc3ccccc3c2=O)n1 | -2 | -10 | 3 | -3 | -2 | .
O=C1/C(=C\c2cc([N+](=O)[O-])ccc2O)SC(=S)N1Cc1ccc(Cl)cc1 | -162 | -6 | 0 | -106 | 26* | 33*
COC(=O)C1CN(Cc2ccc(OC)cc2)CCS(=O)(=O)N1Cc1cn(CCOC(C)=O)nn1 (centres undefined) | . | 2 | . | . | 2 | .
CC(=O)c1cccc(NC(=O)CSc2ccc(-c3ccco3)nn2)c1 | 10 | 18 | 4 | -1 | 54* | 66*
O=C(CN1C(=O)C2(OCCCO2)c2ccccc21)NCc1ccc2ccccc2c1 | . | 9 | . | . | 3 | .
CCC(C(=O)Nc1ccccc1N1CCCC1)c1ccccc1F (centres undefined) | . | 2 | . | . | 0 | .
CC(C)C[C@H]1COc2cccc(F)c2S(=O)(=O)N1Cc1cn(CCC2OCCO2)nn1 | . | -1 | . | . | 2 | .
COCCNC(=S)c1ccc(Br)cc1 | 7 | -2 | -3 | 2 | 36* | 8
O=C(OCc1cn(Cc2cccc(F)c2)nn1)N1CCCCC1 | . | 8 | . | . | 0 | .
CC(=O)c1ccc(NC(=O)NC2CCCCN(Cc3cccc(Cl)c3)C2=O)cc1 (centres undefined) | . | -17 | . | . | -4 | .
COC(=O)[C@]12C[C@H](CC(=O)N3CCSCC3)C(=O)N(Cc3ccc4c(c3)OCO4)C1=C[C@H](C(C)C)O[C@@H]2C1CC1 | . | -1 | . | . | 2 | .
O=C(OCc1cn(Cc2ccc(C(F)(F)F)cc2)nn1)N1CCCC1 | . | 0 | . | . | 2 | .
O=C1NC(=O)/C(=C\c2ccc(Br)o2)S1 | 8 | 0 | 7 | 2 | 43* | 1
Nc1cccnc1Sc1cc(Cl)cc(Cl)c1 | 6 | 0 | 5 | 1 | 62* | 3
CC(=O)c1cccc(-n2c(CCC(=O)O)ccc2-c2cccs2)c1 | 8 | 3 | 5 | -1 | 68* | 16
O=C(c1ccc(-c2ccc([N+](=O)[O-])cc2)o1)N1CCCCCCC1 | . | -7 | . | -5 | 31* | -1
Cc1ccc(/C=C2/C(=O)ON=C2c2ccccc2)o1 | 18 | 9 | -2 | -8 | 25* | 33*
O=C(C1CCN(c2nc(-c3ccc(Br)cc3)cs2)CC1)N1CCNCC1 | . | -8 | . | . | -3 | .
N#Cc1c2c(c(=S)n(-c3ccccc3)c1N)CCCC2 | 2 | -3 | -3 | 2 | 26* | 8
SMILES | GSTO1 inh | TDP2 inh | CTSL1 counter | PAD4 FP inh | PRMT1 inh | PRMT1 inh conf
COc1ccc(N2C(=O)CC(N3CCCCC3)C2=O)cc1 (centres undefined) | 2 | 2 | -3 | -3 | 80* | 0
O=C(O)COc1cccc(/C=C2/SC(=S)N(Cc3ccccc3)C2=O)c1 | -8 | -24 | 2 | -4 | 6 | .
CC(=O)c1sc2nc(-c3cccs3)ccc2c1N | -8 | -7 | 15 | 5 | 73* | 29*
COc1ccc(N2CCN(CCC(=O)c3ccc4ccccc4c3)CC2)cc1 | -14 | -1 | 2 | 1 | 44* | 28*
CCN1CCN(CC(=O)Nc2nc3ccccc3s2)CC1 | 2 | 18 | 1 | 0 | 2 | .
O=C1CC(N2CCN(c3ccc(O)cc3)CC2)C(=O)N1c1ccc2c(c1)OCO2 (centres undefined) | 15 | 3 | 6 | -3 | 39* | -1
COC(=O)CCC(=O)OC1(C)C(=O)C2=CN(Cc3ccco3)C(c3ccc(OC)cc3)=CC2=C(Br)C1=O (centres undefined) | 6 | . | -25 | -18 | . | .
O=[N+]([O-])c1cc(-c2ccc(C(=S)N3CCOCC3)o2)ccc1Cl | 16 | -2 | -3 | -14 | 44* | 18
O=C(O)CCCN1C(=O)/C(=C\c2ccc(-c3nc4ccccc4s3)o2)SC1=S | 22 | 0 | 3 | -5 | 49* | 12
CN1CCC2(CC1)C1CN(C)CC=C1C(C#N)=C(N)C2(C#N)C#N (centres undefined) | 20 | -2 | 3 | 8 | 40* | 22*!
CCOc1ccc(N2C(=O)CC(NCC3CCCO3)C2=O)cc1 (centres undefined) | -3 | -8 | -6 | -6 | 80* | 4
CC(C)(C)c1ccc(-c2nnc(SCC(=O)c3ccc4ccccc4c3)n2-c2ccc(Cl)cc2)cc1 | . | 7 | . | . | 9 | .
CC(=O)Nc1ccc(S(=O)(=O)NCC(=O)NNC(=O)c2csc(N3CCOCC3)n2)cc1 | 1 | -1 | -1 | 6 | 52* | 14
NC(=O)CSc1nc2scc(-c3ccco3)c2c(=O)n1-c1ccccc1 | 5 | -3 | 28* | -8 | 76* | 9
C=C1C(=O)C23C(O)C1CCC2C12COC3(O)C(O)C1C(C)(C)CCC2O (centres undefined) | . | 8 | . | . | 29* | 41*
CCc1ccc2[nH]c(=O)c(CN(CCN(CC)CC)C(=S)NCc3ccco3)cc2c1 | -1 | -6 | -4 | -2 | 0 | .
O=C1C=CC(=O)N1N(c1ccccc1)c1ccccc1 | 2 | 3 | 2 | 5 | 50* | 96*
O=C1CCC2(CCC(c3ccccc3)CC2)N1CCCO (centres undefined) | . | 4 | . | . | 3 | .
O=C(NC1CCN(CC(=O)N(c2ccccc2)c2ccccc2)CC1)c1ccc([N+](=O)[O-])cc1 | 6 | 0 | 0 | 0 | 0 | .
CC(=O)Nc1ccc(SCCN2CC[C@@H](C)CCC2=O)cc1 | . | 6 | . | 1 | 25* | 30*
NCCS | 2 | 3 | 1 | -2 | 42* | 32*
COC(=O)c1ccccc1SC1CC(=O)N(c2ccccc2)C1=O (centres undefined) | 9 | 1 | -3 | 6 | 38* | 19
COc1ccc(N2C(=O)CC(NC3CCCCNC3=O)C2=O)cc1 (centres undefined) | -5 | 1 | -2 | -1 | 28* | 5
COc1ccccc1-n1c(=O)[nH]c2c(C(N)=O)nc(C3CCCCC3)nc21 | 0 | -4 | -1 | 4 | 3 | .
